Screens from PubChem.
Rev-RRE block: disrupts HIV-1 Rev binding to RRE RNA. AID 704. hit rate 0.79% among 97,000. inhibition, % at 8 µM. Rev peptide-RRE RNA binding, FRET;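 active means inhibition above the screen-wide mean plus 3 SD, cut at about 35% in these data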;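 further: 0% = median DMSO wells and 100% = median Neomycin B control wells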
Target sequence (P05866 whole entry, looked up): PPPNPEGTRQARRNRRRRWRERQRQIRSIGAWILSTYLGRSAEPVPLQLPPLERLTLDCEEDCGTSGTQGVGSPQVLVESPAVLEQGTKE
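Assay system: Labelled RRE RNA duplex and labelled Rev peptide | Times: 5 min preincubation and 15 min binding, 25 °C | Detection: FRET, ex 480 nm, em 540 and 671 nm | Evaluation: % inhibition of FRET ratio versus controls | Benchmarks: DMSO wells as 0% and neomycin B wells as 100% inhibition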
ERb SRC1 inh: blocks coactivator binding to human estrogen receptor beta | Q92731 | TR-FRET ER-beta LBD / SRC1-Cy5 peptide binding; receptor agonist-loaded with 1 µM estradiol | inhibition, % at 25.6 µM | hit rate 1.3% among 86,000 | AID 633;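 active means compounds whose percent inhibition of the receptor-coactivator binding signal exceeds about 50% in the single-dose screen, limit read from the data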;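 further: 0% = receptor plus peptide wells without compound and 100% = peptide-only wells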
Smad3 FoxH1 inh: inhibitors of human Smad3 transcription factor binding | inhibition, % at 25 µM | P84022 | hit rate 0.29% among 88,000 | TR-FRET Smad3/Dy647-FoxH1 peptide binding, europium anti-His;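 active means compounds that reduce the energy-transfer binding signal between the protein and its labelled peptide by more than half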;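 further: 0% = Smad3 plus labelled peptide maximal FRET and 100% = peptide-only background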
FAK blocker: blocks human focal adhesion kinase activity; Q05397; biochemical FAK kinase activity assay; inhibition, %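 (tested at 7 µM)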; hit rate 0.84% among 97,000; AID 727; in the data active means inhibition above about 19%;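 further: 0% = DMSO and 100% = reference compound high control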
ERa coact pot: ER-alpha (human) coactivator binding potentiation; P03372; hit rate 1.3% among 86,000; coactivator binding (% of control), % at 25.6 µM; TR-FRET ERalpha-LBD/SRC-Cy5 coactivator binding, 2 h; 100 = basal binding, no effect; in the data active means activity above about 200%;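 further: binding measured in presence of low estradiol as agonist stimulus; 0% = peptide alone without receptor and 100% = receptor with peptide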
Target sequence (P03372 whole entry, looked up, the tested form may be a part): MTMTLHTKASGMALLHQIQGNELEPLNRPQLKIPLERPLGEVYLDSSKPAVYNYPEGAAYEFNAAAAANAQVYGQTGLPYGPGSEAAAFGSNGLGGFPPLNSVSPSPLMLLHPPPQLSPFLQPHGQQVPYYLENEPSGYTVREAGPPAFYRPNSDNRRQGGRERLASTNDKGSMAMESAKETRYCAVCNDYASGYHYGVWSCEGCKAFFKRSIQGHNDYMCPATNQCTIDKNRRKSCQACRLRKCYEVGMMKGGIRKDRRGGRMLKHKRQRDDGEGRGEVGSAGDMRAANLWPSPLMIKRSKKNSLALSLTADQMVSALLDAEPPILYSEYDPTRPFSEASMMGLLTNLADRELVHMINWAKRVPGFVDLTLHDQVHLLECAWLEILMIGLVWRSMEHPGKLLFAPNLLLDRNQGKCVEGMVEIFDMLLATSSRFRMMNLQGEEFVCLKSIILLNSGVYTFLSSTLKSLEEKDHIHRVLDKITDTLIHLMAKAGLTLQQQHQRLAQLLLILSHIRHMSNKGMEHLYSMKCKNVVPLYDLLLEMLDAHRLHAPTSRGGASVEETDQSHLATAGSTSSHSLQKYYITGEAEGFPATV
ERa coact inh: blocks coactivator binding to human estrogen receptor alpha; hit rate 1.7% among 86,000; AID 629; P03372; TR-FRET ER-alpha LBD / SRC-1 peptide, estradiol-bound; inhibition, % at 25.6 µM; in the data active means inhibition above about 50%;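 further: 0% = receptor plus peptide control and 100% = peptide only without receptor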
* marks the source's active call; other numbers are inactive results; [ ] = remark or other dose. Hits are enriched below; roughly 4% of the tested compounds scored in any of these assays.

How did Cc1cn([C@@H]2C[C@H](O)[C@@H](COC(N)=O)O2)c(=O)[nH]c1=O do in these assays?
Smad3 FoxH1 inh: 5.2

Results for Nc1c(C(=O)c2ccccc2)sc2snc(SCC(=O)c3ccccc3)c12 ?
Rev-RRE block: 77.8*; FAK blocker: 8.7

How did CCN(CC)c1cccc(OC2=NS(=O)(=O)c3ccccc32)c1 do in these assays?
Rev-RRE block: 9.5; ERb SRC1 inh: 24.6; Smad3 FoxH1 inh: -5.0; FAK blocker: 4.4; ERa coact pot: 18.3; ERa coact inh: 82.9*[fluorescence artefact?]

What do the screens show for `N[C@H](CO)C(=O)NCC(=O)O`?
Smad3 FoxH1 inh: -4.4

Results for CCOC(=O)c1c(C)oc2ccc(NS(=O)(=O)c3ccc4c5c(cccc35)C(=O)N4)cc12 ?
Rev-RRE block: -1.0; ERb SRC1 inh: 65.2*[fluorescence artefact?]; Smad3 FoxH1 inh: 7.6; FAK blocker: 10.0; ERa coact pot: 52.3; ERa coact inh: 66.6*[fluorescence artefact?]

What do the screens show for `CSc1nc(N)nc(SCC(=O)c2ccccc2)c1C#N`?
Rev-RRE block: 8.7; ERb SRC1 inh: 7.8; Smad3 FoxH1 inh: -13.9; FAK blocker: 0.3; ERa coact pot: 100.1; ERa coact inh: 16.0

What do the screens show for `COc1cc(C2CC(=O)N3CN(c4ccccc4C)CSC3=C2C#N)cc(OC)c1OC` (stereo not given)?
Rev-RRE block: 5.8; ERb SRC1 inh: 5.4; Smad3 FoxH1 inh: 14.5; FAK blocker: -0.9; ERa coact pot: 252.8*[fluorescence artefact?]; ERa coact inh: 8.9

How did COCCCNC(=O)Cn1cc2c(n1)CCC(C)C2 (stereo not given) do in these assays?
ERb SRC1 inh: -0.7; Smad3 FoxH1 inh: 15.0; ERa coact pot: 205.4*; ERa coact inh: 12.9

How did CC1(C)C(=O)C2(CCCCC2)C(=O)OC1c1ccc(O)cc1 (stereo not given) do in these assays?
Rev-RRE block: 3.4; ERb SRC1 inh: -6.1; Smad3 FoxH1 inh: -10.4; FAK blocker: 1.4; ERa coact pot: 218.5*; ERa coact inh: -7.3

How did CC1CCN(C(=O)CSc2nc3cccnc3n2C)CC1 do in these assays?
Rev-RRE block: 6.6; ERb SRC1 inh: 1.9; Smad3 FoxH1 inh: 3.4; FAK blocker: 4.5; ERa coact pot: 86.3; ERa coact inh: 16.1

Results for Cc1ccc(N2C(=O)CSCC2=O)cc1 ?
Rev-RRE block: 0.3; ERb SRC1 inh: 1.8; Smad3 FoxH1 inh: 12.7; FAK blocker: 0.9; ERa coact pot: 102.6; ERa coact inh: 4.4

What do the screens show for `Nc1c(C(=O)c2ccc(Br)s2)oc2ccccc12`?
Rev-RRE block: -0.5; ERb SRC1 inh: 7.1; Smad3 FoxH1 inh: 15.9; FAK blocker: 6.7; ERa coact pot: 107.6; ERa coact inh: -4.1

Results for CC1(C)Cc2ccccc2-c2nnnn21 ?
Rev-RRE block: 5.2; ERb SRC1 inh: 96.5*[fluorescence artefact?]; Smad3 FoxH1 inh: -5.9; FAK blocker: -0.6; ERa coact pot: 101.1; ERa coact inh: 5.8

What do the screens show for `CC1=Nc2ccccc2/C1=C\c1nc(-c2ccc(F)cc2)oc1O`?
Rev-RRE block: 52.2*; ERb SRC1 inh: 1.4; Smad3 FoxH1 inh: -1.5; FAK blocker: -1.0; ERa coact pot: 100.9; ERa coact inh: -0.9

Results for CCOC(=O)C1C(c2ccc3c(c2)OCO3)NC(=O)NC1(O)C(F)(F)F (stereo not given) ?
Rev-RRE block: 3.3; ERb SRC1 inh: -11.5; Smad3 FoxH1 inh: 3.5; FAK blocker: -1.2; ERa coact pot: 96.4; ERa coact inh: -8.3

What do the screens show for `O=S(=O)(Nc1nc2ccc(S(=O)(=O)N3CCCC3)cc2s1)c1ccc(F)cc1`?
Rev-RRE block: 0.0; ERb SRC1 inh: 5.4; Smad3 FoxH1 inh: -10.5; FAK blocker: -1.6; ERa coact pot: 96.0; ERa coact inh: -2.0

How did CCCCNN do in these assays?
Smad3 FoxH1 inh: 5.2

How did N#CC1=C(N)SC(N)=C(C#N)C1c1ccoc1 do in these assays?
Rev-RRE block: 85.8*[fluorescence artefact?]; ERb SRC1 inh: -2.1; Smad3 FoxH1 inh: 12.2; FAK blocker: -1.2; ERa coact pot: 50.6; ERa coact inh: 21.9

Results for Cn1c(=O)c2[nH]c(CCNC(=O)c3ccccc3)nc2n(C)c1=O ?
Smad3 FoxH1 inh: -1.3

What do the screens show for `COc1cc(N2CCCC2)c(OC)cc1/C=C(/C#N)c1cccc(F)c1`?
Rev-RRE block: 117.2*[fluorescence artefact?]; ERb SRC1 inh: -1.8; Smad3 FoxH1 inh: 8.7; FAK blocker: -0.3; ERa coact pot: 93.7; ERa coact inh: 17.1

What do the screens show for `CCOC(=O)CNC(=O)c1cnn2cccnc12`?
Rev-RRE block: 4.4; ERb SRC1 inh: 37.8; Smad3 FoxH1 inh: 2.8; FAK blocker: 1.3; ERa coact pot: 104.3; ERa coact inh: 4.5

How did CCOC(=O)c1sc2nc(CSc3nc4ccccc4n3CC)[nH]c(=O)c2c1C do in these assays?
Rev-RRE block: 11.1; ERb SRC1 inh: 38.0; Smad3 FoxH1 inh: -0.8; FAK blocker: 10.0; ERa coact pot: 74.7; ERa coact inh: 53.6*[fluorescence artefact?]

Results for C=C(C)c1ccc(C(C)(C)NC(=O)N2CCN(C)CC2)cc1 ?
Rev-RRE block: -0.5; ERb SRC1 inh: 4.7; Smad3 FoxH1 inh: 70.6*; FAK blocker: 4.2; ERa coact pot: 536.6*[fluorescence artefact?]; ERa coact inh: -2.4

Results for NCCSCc1ccccc1Cl ?
Smad3 FoxH1 inh: -0.3

How did O=c1c2cc(N3CCOCC3)ccc2[nH]c(=S)n1CCN1CCCC1 do in these assays?
ERb SRC1 inh: 15.2; Smad3 FoxH1 inh: 2.3; ERa coact pot: 83.9; ERa coact inh: 29.2

How did O=C(c1cc2nc(-c3ccco3)cc(C(F)(F)F)n2n1)N1CCCc2ccccc21 do in these assays?
ERb SRC1 inh: 15.0; Smad3 FoxH1 inh: -2.2; ERa coact pot: 101.0; ERa coact inh: 14.3

Results for COc1nc(-c2ccccc2)ccc1-c1noc(-c2ccco2)n1 ?
Rev-RRE block: 10.3; ERb SRC1 inh: 6.8; Smad3 FoxH1 inh: -3.1; FAK blocker: -7.0; ERa coact pot: 229.3*; ERa coact inh: 6.2

Results for O=C(CN1C(=O)c2ccccc2C1=O)[C@@H](O)CN1C(=O)c2ccccc2C1=O ?
Smad3 FoxH1 inh: -4.1

Results for CC(C)CO[C@H](c1ccc2c(c1)OCO2)[C@H](C)Br ?
Smad3 FoxH1 inh: 4.5

How did O=C(NCC1c2ccccc2CCN1C(=O)CN1CCOCC1)C1CCCCC1 (stereo not given) do in these assays?
Rev-RRE block: -0.5; ERb SRC1 inh: 0.8; Smad3 FoxH1 inh: 63.2*[fluorescence artefact?]; FAK blocker: -3.0; ERa coact pot: 110.6; ERa coact inh: 5.7

How did CCN=C(N)CSS(=O)(=O)O do in these assays?
Smad3 FoxH1 inh: 4.7

What do the screens show for `O=[N+]([O-])c1ccc2ncccc2c1CCc1c([N+](=O)[O-])ccc2ncccc12`?
Smad3 FoxH1 inh: 8.2

What do the screens show for `Cc1sc2ncnc(SCC(=O)NC(=O)NCc3ccco3)c2c1C`?
Rev-RRE block: 9.9; ERb SRC1 inh: 80.8*[fluorescence artefact?]; Smad3 FoxH1 inh: -5.4; FAK blocker: 9.9; ERa coact pot: 85.4; ERa coact inh: 72.8*

Results for Cc1oc(-c2ccc(F)cc2)cc1-c1nn2c(-c3ccoc3C)nnc2s1 ?
ERb SRC1 inh: 62.5*; Smad3 FoxH1 inh: 0.3; ERa coact pot: 67.1; ERa coact inh: 78.6*[fluorescence artefact?]

Results for Cc1cccc(C(=O)O/N=C(\N)Cc2ccc([N+](=O)[O-])cc2)c1 ?
Rev-RRE block: 1.1; ERb SRC1 inh: -7.1; Smad3 FoxH1 inh: 7.6; FAK blocker: 1.7; ERa coact pot: 97.3; ERa coact inh: -13.6
